target: T1, OR2M3 (Homo sapiens) (UniProt Q8NG83); conditions: stereoisomer not certain
T1 sequence (whole entry): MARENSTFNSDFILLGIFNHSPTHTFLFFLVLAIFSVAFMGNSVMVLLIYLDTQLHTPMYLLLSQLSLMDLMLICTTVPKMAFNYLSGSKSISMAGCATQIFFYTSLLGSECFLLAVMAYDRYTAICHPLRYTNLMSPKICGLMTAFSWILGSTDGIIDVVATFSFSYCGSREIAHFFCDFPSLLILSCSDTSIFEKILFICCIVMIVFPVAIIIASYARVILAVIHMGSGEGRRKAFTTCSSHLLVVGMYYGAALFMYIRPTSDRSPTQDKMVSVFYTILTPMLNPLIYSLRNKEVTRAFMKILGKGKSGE
Method in brief: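 Values were gathered from published papers (main text and supplementary material), with extra details requested from the original authors when needed, and checked for typos and inconsistencies. Each receptor–molecule pair is called responsive (active) if the original authors judged the measured signal statistically different from baseline, and non-responsive (inactive) otherwise. Assay methods varied by source, often transient mammalian cell-line luciferase assays. Recorded details include cell line, G-protein, co-transfected protein and tags.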

SMILES	odorant receptor agonist call
CCCCCCC1CCC(=O)O1 (configuration not stated)	inactive
CC=CC(=O)C1=C(C)C=CCC1(C)C	inactive
CCCCCCOC(C)=O	inactive
CCC=CCCOC(C)=O	inactive
CCC=CCC=O	inactive
Cc1cccc(C)c1O	inactive
CCC(S)C(C)=O (configuration not stated)	inactive
CCCSSCCC	inactive
CCC=CCCC=O	inactive
CCOC(=O)C(C)C	inactive
CCCCCC=CC=O	inactive
C=C1CCC2(C(C)C)CC12 (configuration not stated)	inactive
CCCCC(CC)CCC(=O)O (configuration not stated)	inactive
CCO	inactive
COc1nccnc1CC(C)C	inactive
CC(=O)C1=NCCS1	inactive
CCCc1ccc(O)c(OC)c1	inactive
CCCCCC(=O)OCC	inactive
O=C(O)CCc1ccccc1	inactive

SMILES	odorant receptor agonist call
CCCCCCCC1CCCC(=O)O1 (configuration not stated)	inactive
CCCCCC=CC=CC=O	inactive
CCCC(S)C(C)CO (configuration not stated)	active
C=C(C)c1ccc(C)cc1	inactive
CC(=O)OCCc1ccccc1	inactive
CCC(C)C(=O)OC (configuration not stated)	inactive
Cc1occc1S	inactive
CSCCC=O	inactive
CSCSC	inactive
CCC=CCCC=CC=O	inactive
OCCc1ccccc1	inactive
CCCCCCCCCC(=O)[O-].[H+]	inactive
CCCCC=CC=O	inactive
CCC(=O)C(C)=O	inactive
COc1ccc2ccc(=O)oc2c1	inactive
CCCSSSCCC	inactive
CCCC(S)CCO (configuration not stated)	inactive
CCCCC(C)CCC(=O)O (configuration not stated)	inactive
